Test results as given in ChEMBL document CHEMBL1138354, “2-(2'-((dimethylamino)methyl)-4'-(fluoroalkoxy)-phenylthio)benzenamine derivatives as serotonin transporter imaging agents” (J Med Chem, 2007).

How the values were obtained:
Blood [1] = experiment: Biodistribution in iv dosed rat blood after 60 mins; format: ADME, organism-based; settings: in vivo, 1 h
In short: (§1)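 [18F]-labeled tracer was given to rats under isoflurane anesthesia: 0.2 ml sterile water with 1 mg/mL BSA and 10–100 μCi, into the femoral vein. Three rats per group. Animals were killed by cervical dislocation under anesthesia at the stated time. Organs were removed, weighed and counted. Uptake was calculated as percent dose against a 1% aliquot of the injected dose counted alongside.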

Lung [2] = experiment: Biodistribution in iv dosed rat lungs after 60 mins; format: ADME, organism-based; settings: in vivo, 1 h; in short: as §1
Spleen [3] = experiment: Biodistribution in iv dosed rat spleen after 2 mins; format: ADME, organism-based; settings: in vivo
Kidney [4] = experiment: Biodistribution in iv dosed rat kidney after 120 mins; format: ADME, organism-based; settings: in vivo, 2 h; in short: as §1
Liver [5] = experiment: Biodistribution in iv dosed rat liver after 120 mins; format: ADME, organism-based; settings: in vivo, 2 h; in short: as §1
Blood [6] = experiment: Biodistribution in iv dosed rat blood after 240 mins; format: ADME, organism-based; settings: in vivo, 4 h; in short: as §1
Heart [7] = experiment: Biodistribution in iv dosed rat heart after 2 mins; format: ADME, organism-based; settings: in vivo; in short: as §1
Nucleic Acid [8] = experiment: Ratio of drug level in cortex to cerebellum in rat assessed as radioactivity after 240 mins; format: ADME, tissue-based; settings: in vivo, 4 h
Kidney [9] = experiment: Biodistribution in iv dosed rat kidney after 60 mins; format: ADME, organism-based; settings: in vivo, 1 h; in short: as §1
Nucleic Acid [10] = experiment: Ratio of drug level in cortex to cerebellum in rat assessed as radioactivity after 120 mins; format: ADME, tissue-based; settings: in vivo, 2 h
In short: (§2)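 Groups of three normal rats under isoflurane received the [18F] tracer (10–100 μCi in 0.2 ml sterile water containing 1 mg/mL BSA) into the femoral vein. They were killed by cervical dislocation under anesthesia at the stated time. Cortex, striatum, hippocampus, hypothalamus and cerebellum were dissected, weighed and gamma-counted. %dose/g was set against a 100-fold diluted dose aliquot, and each region was divided by cerebellum.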

Kidney [11] = experiment: Biodistribution in iv dosed rat kidney after 30 mins; format: ADME, organism-based; settings: in vivo, 0.5 h; in short: as §1
Striatum [12] = experiment: Biodistribution in iv dosed rat striatum assessed as radioactivity after 30 mins; format: ADME, organism-based; settings: in vivo, 0.5 h
Cortex = experiment: Biodistribution in iv dosed rat cortex assessed as radioactivity after 240 mins; format: ADME, organism-based; settings: in vivo, 4 h
In short: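 Rats received the [18F] tracer under isoflurane anesthesia: 0.2 ml sterile water with 1 mg/mL BSA and 10–100 μCi, into the femoral vein. Three rats per group. After cervical dislocation under anesthesia, the cortex was dissected, weighed and gamma-counted. Percent dose/g was calculated against a 100-fold diluted aliquot of the injected dose.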

Lung [13] = experiment: Biodistribution in iv dosed rat lungs after 30 mins; format: ADME, organism-based; settings: in vivo, 0.5 h; in short: as §1
Zone of skin = experiment: Biodistribution in iv dosed rat skin after 30 mins; format: ADME, organism-based; settings: in vivo, 0.5 h
In short: (§3)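 Rats, 3 per group, under isoflurane. ¹⁸F tracer (10–100 μCi) in 0.2 ml sterile water with 1 mg/mL BSA injected into the femoral vein. Killed by cervical dislocation under anesthesia at the stated time. Organs removed, weighed and counted. % dose/organ calculated against counts of a 1% diluted aliquot of the injected dose.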

Nucleic Acid [14] = experiment: Ratio of drug level in hypothalamus to cerebellum in rat after 120 mins; format: ADME, tissue-based; settings: in vivo, 2 h
In short: (§4)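 Rats, 3 per group, given ¹⁸F tracer (10–100 μCi, 0.2 ml sterile water with 1 mg/mL BSA) into the femoral vein under isoflurane. Brain regions, including hypothalamus, striatum and cerebellum, dissected, weighed and counted. % dose/g calculated against a 1% diluted aliquot of the dose. Region/cerebellum ratio is region %dose/g divided by cerebellum %dose/g. SD of the ratio propagated from both means and SDs.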

Brain [15] = experiment: Biodistribution in iv dosed rat brain after 30 mins; format: ADME, organism-based; settings: in vivo, 0.5 h; in short: as §1
Nucleic Acid [16] = experiment: Ratio of drug level in cortex to cerebellum in rat assessed as radioactivity after 2 mins; format: ADME, tissue-based; settings: in vivo
Kidney [17] = experiment: Biodistribution in iv dosed rat kidney after 2 mins; format: ADME, organism-based; settings: in vivo; in short: as §1
Spleen [18] = experiment: Biodistribution in iv dosed rat spleen after 120 mins; format: ADME, organism-based; settings: in vivo, 2 h; in short: as §3
Nucleic Acid [19] = experiment: Ratio of drug level in striatum to cerebellum in rat assessed as radioactivity after 240 mins; format: ADME, tissue-based; settings: in vivo, 4 h
Brain [20] = experiment: Biodistribution in iv dosed rat brain after 120 mins; format: ADME, organism-based; settings: in vivo, 2 h; in short: as §1
Spleen [21] = experiment: Biodistribution in iv dosed rat spleen after 30 mins; format: ADME, organism-based; settings: in vivo, 0.5 h; in short: as §3
Heart [22] = experiment: Biodistribution in iv dosed rat heart after 30 mins; format: ADME, organism-based; settings: in vivo, 0.5 h; in short: as §1
Nucleic Acid [23] = experiment: Ratio of drug level in hypothalamus to cerebellum in rat after 30 mins; format: ADME, tissue-based; settings: in vivo, 0.5 h; in short: as §4
Liver [24] = experiment: Biodistribution in iv dosed rat liver after 240 mins; format: ADME, organism-based; settings: in vivo, 4 h; in short: as §1
Heart [25] = experiment: Biodistribution in iv dosed rat heart after 240 mins; format: ADME, organism-based; settings: in vivo, 4 h; in short: as §1
Blood [26] = experiment: Biodistribution in iv dosed rat blood after 120 mins; format: ADME, organism-based; settings: in vivo, 2 h; in short: as §1
Heart [27] = experiment: Biodistribution in iv dosed rat heart after 60 mins; format: ADME, organism-based; settings: in vivo, 1 h; in short: as §1
Nucleic Acid [28] = experiment: Ratio of drug level in hypothalamus to cerebellum in rat after 2 mins; format: ADME, tissue-based; settings: in vivo
Lung [29] = experiment: Biodistribution in iv dosed rat lungs after 240 mins; format: ADME, organism-based; settings: in vivo, 4 h; in short: as §1
Lung [30] = experiment: Biodistribution in iv dosed rat lungs after 120 mins; format: ADME, organism-based; settings: in vivo, 2 h; in short: as §1
Nucleic Acid [31] = experiment: Ratio of drug level in hippocampus to cerebellum in rat assessed as radioactivity after 240 mins; format: ADME, tissue-based; settings: in vivo, 4 h
Blood [32] = experiment: Biodistribution in iv dosed rat blood after 2 mins; format: ADME, organism-based; settings: in vivo; in short: as §1
Bone [33] = experiment: Biodistribution in iv dosed rat bone after 2 mins; format: ADME, organism-based, Bone element; settings: in vivo; in short: as §1
Muscle tissue [34] = experiment: Biodistribution in iv dosed rat muscle after 30 mins; format: ADME, organism-based; settings: in vivo, 0.5 h; in short: as §1
Liver [35] = experiment: Biodistribution in iv dosed rat liver after 60 mins; format: ADME, organism-based; settings: in vivo, 1 h; in short: as §1
Blood [36] = experiment: Biodistribution in iv dosed rat blood after 30 mins; format: ADME, organism-based; settings: in vivo, 0.5 h; in short: as §1
Brain [37] = experiment: Biodistribution in iv dosed rat brain after 240 mins; format: ADME, organism-based; settings: in vivo, 4 h; in short: as §1
Muscle tissue [38] = experiment: Biodistribution in iv dosed rat muscle after 2 mins; format: ADME, organism-based; settings: in vivo; in short: as §1
Striatum [39] = experiment: Biodistribution in iv dosed rat striatum assessed as radioactivity after 240 mins; format: ADME, organism-based; settings: in vivo, 4 h
Nucleic Acid [40] = experiment: Ratio of drug level in striatum to cerebellum in rat assessed as radioactivity after 60 mins; format: ADME, tissue-based; settings: in vivo, 1 h
Nucleic Acid [41] = experiment: Ratio of drug level in striatum to cerebellum in rat assessed as radioactivity after 2 mins; format: ADME, tissue-based; settings: in vivo
Kidney [42] = experiment: Biodistribution in iv dosed rat kidney after 240 mins; format: ADME, organism-based; settings: in vivo, 4 h; in short: as §1
Brain [43] = experiment: Biodistribution in iv dosed rat brain after 2 mins; format: ADME, organism-based; settings: in vivo; in short: as §1
Nucleic Acid [44] = experiment: Ratio of drug level in cortex to cerebellum in rat assessed as radioactivity after 30 mins; format: ADME, tissue-based; settings: in vivo, 0.5 h; in short: as §2
Nucleic Acid [45] = experiment: Ratio of drug level in striatum to cerebellum in rat assessed as radioactivity after 30 mins; format: ADME, tissue-based; settings: in vivo, 0.5 h; in short: as §2
Striatum [46] = experiment: Biodistribution in iv dosed rat striatum assessed as radioactivity after 2 mins; format: ADME, organism-based; settings: in vivo
Nucleic Acid [47] = experiment: Ratio of drug level in hippocampus to cerebellum in rat assessed as radioactivity after 60 mins; format: ADME, tissue-based; settings: in vivo, 1 h
Lung [48] = experiment: Biodistribution in iv dosed rat lungs after 2 mins; format: ADME, organism-based; settings: in vivo; in short: as §1
Bone [49] = experiment: Biodistribution in iv dosed rat bone after 60 mins; format: ADME, organism-based, Bone element; settings: in vivo, 1 h; in short: as §1
Brain [50] = experiment: Biodistribution in iv dosed rat brain after 60 mins; format: ADME, organism-based; settings: in vivo, 1 h; in short: as §1
Nucleic Acid [51] = experiment: Ratio of drug level in striatum to cerebellum in rat assessed as radioactivity after 120 mins; format: ADME, tissue-based; settings: in vivo, 2 h; in short: as §2
Liver [52] = experiment: Biodistribution in iv dosed rat liver after 2 mins; format: ADME, organism-based; settings: in vivo; in short: as §1
Spleen [53] = experiment: Biodistribution in iv dosed rat spleen after 60 mins; format: ADME, organism-based; settings: in vivo, 1 h
Nucleic Acid [54] = experiment: Ratio of drug level in hypothalamus to cerebellum in rat assessed as radioactivity after 240 mins; format: ADME, tissue-based; settings: in vivo, 4 h
Muscle tissue [55] = experiment: Biodistribution in iv dosed rat muscle after 60 mins; format: ADME, organism-based; settings: in vivo, 1 h; in short: as §1
Heart [56] = experiment: Biodistribution in iv dosed rat heart after 120 mins; format: ADME, organism-based; settings: in vivo, 2 h; in short: as §1
Muscle tissue [57] = experiment: Biodistribution in iv dosed rat muscle after 120 mins; format: ADME, organism-based; settings: in vivo, 2 h; in short: as §1
Nucleic Acid [58] = experiment: Ratio of drug level in hippocampus to cerebellum in rat assessed as radioactivity after 120 mins; format: ADME, tissue-based; settings: in vivo, 2 h; in short: as §2

Drug uptake (Blood [1]): 3.1 %ID
Drug uptake (Lung [2]): 1.4 %ID
Drug uptake (Spleen [3]): 1.22 %ID
Drug uptake (Kidney [4]): 2.66 %ID
Drug uptake (Liver [5]): 7.68 %ID
Drug uptake (Blood [6]): 1.74 %ID
Drug uptake (Heart [7]): 0.95 %ID
Ratio (Nucleic Acid [8]): 2.44
Drug uptake (Kidney [9]): 4.04 %ID
Ratio (Nucleic Acid [10]): 4.6
Drug uptake (Kidney [11]): 4.56 %ID
Drug uptake (Striatum [12]): 0.8 % ID/g
Drug uptake (Cortex): 0.07 % ID/g
Drug uptake (Lung [13]): 2.25 %ID
Drug uptake (Zone of skin): 8.66 %ID
Ratio (Nucleic Acid [14]): 7.83
Drug uptake (Brain [15]): 1.85 %ID
Ratio (Nucleic Acid [16]): 1.53
Drug uptake (Kidney [17]): 7.93 %ID
Drug uptake (Spleen [18]): 0.26 %ID
Ratio (Nucleic Acid [19]): 2.72
Drug uptake (Brain [20]): 0.63 %ID
Drug uptake (Spleen [21]): 0.65 %ID
Drug uptake (Heart [22]): 0.17 %ID
Ratio (Nucleic Acid [23]): 3.79
Drug uptake (Liver [24]): 2.26 %ID
Drug uptake (Heart [25]): 0.04 %ID
Drug uptake (Blood [26]): 4.06 %ID
Drug uptake (Heart [27]): 0.12 %ID
Ratio (Nucleic Acid [28]): 1.28
Drug uptake (Lung [29]): 0.33 %ID
Drug uptake (Lung [30]): 0.53 %ID
Ratio (Nucleic Acid [31]): 2.14
Drug uptake (Blood [32]): 11.86 %ID
Drug uptake (Bone [33]): 8.67 %ID
Drug uptake (Muscle tissue [34]): 9.46 %ID
Drug uptake (Liver [35]): 3.74 %ID
Drug uptake (Blood [36]): 4.74 %ID
Drug uptake (Brain [37]): 0.18 %ID
Drug uptake (Muscle tissue [38]): 16.55 %ID
Drug uptake (Striatum [39]): 0.08 % ID/g
Ratio (Nucleic Acid [40]): 3.87
Ratio (Nucleic Acid [41]): 1.22
Drug uptake (Kidney [42]): 1.94 %ID
Drug uptake (Brain [43]): 1.84 %ID
Ratio (Nucleic Acid [44]): 3.26
Ratio (Nucleic Acid [45]): 2.69
Drug uptake (Striatum [46]): 1.01 % ID/g
Ratio (Nucleic Acid [47]): 3.75
Drug uptake (Lung [48]): 13.21 %ID
Drug uptake (Bone [49]): 4.87 %ID
Drug uptake (Brain [50]): 1.21 %ID
Ratio (Nucleic Acid [51]): 3.85
Drug uptake (Liver [52]): 9.9 %ID
Drug uptake (Spleen [53]): 0.35 %ID
Ratio (Nucleic Acid [54]): 6.58
Drug uptake (Muscle tissue [55]): 8.24 %ID
Drug uptake (Heart [56]): 0.09 %ID
Drug uptake (Muscle tissue [57]): 4.24 %ID
Ratio (Nucleic Acid [58]): 3.71
Structure (SMILES): CN(C)Cc1cc(OCC[18F])ccc1Sc1ccccc1N
